Experimental data as given in ChEMBL document CHEMBL5678798 (Clin Cancer Res, 2009).
Calls of active or inactive are those of the source. No cut-off for these calls is given here.

Assays:
[1] = molecular target: Glycogen synthase kinase-3 beta (Homo sapiens, UniProt P49841); assay: Inhibition of GSK3beta (unknown origin)
[2] = molecular target: Insulin receptor (Mus musculus) (UniProt P15208); settings: CD-1, dose 10-60 mg/kg, route po, time 242.0 min
COLO 205 [3] = assay: Induction of cell cycle arrest in human COLO 205 cells assessed as decrease in cells accumulation at S phase at 0.03 to 10 uM incubated for 24 to 48 hrs by propidium iodide staining based flow cytometric analysis; type: functional; settings: dose 0.03-10 µM, time lower 24.0 hrs, time upper […]
Procedure, shortened: (§1)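 COLO 205, MCF-7 or NCI-H929 cells seeded in 96-well plates overnight at 37°C, then exposed to DMSO or increasing compound concentrations for 24 or 48 h. Fixed and stained with propidium iodide (Vindelov method), then analysed by flow cytometry for sub-G1, G1, S and G2-M fractions. Experiment repeated twice.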

[4] = molecular target: 3-phosphoinositide-dependent protein kinase 1 (Homo sapiens, UniProt O15530); assay: Inhibition of PDK1 (unknown origin)
[5] = molecular target: Calcium/calmodulin-dependent protein kinase kinase 2 (Homo sapiens, UniProt Q96RR4); assay: Inhibition of CAMKK2 (unknown origin)
[6] = Inhibition of mouse YAK3
[7] = molecular target: Calcium/calmodulin-dependent protein kinase type IV (Homo sapiens) (UniProt Q16566); assay: Inhibition of C-terminal His6-tagged recombinant full length human CaMKIV expressed in baculovirus infected Sf21 cells at 0.3 uM by filter binding assay relative to control
Procedure, shortened: (§2)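 KinaseProfiler panel of 233 kinases: radiometric filter-binding activity assays with compound at 0.3 or 3 µmol/L. Read-out is percent inhibition.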

HT-29 = assay: Antiproliferative activity against human HT-29 cells assessed as reduction in cell viability after 72 hrs by CellTiter-Glo assay; type: functional, cell-based; settings: HT-29, 72 h
Procedure, shortened: (§3)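 Cells seeded in 96-well plates, left overnight at 37°C, then exposed to a range of test concentrations for 72 h. Viability read by CellTiter-Glo luminescence; IC50 from four-parameter curve fit. Lines kept at 37°C, 5% CO2, in recommended growth medium.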

[8] = Inhibition of CDK2/CyclinA (unknown origin); set-up: species or system Homo sapiens
[9] = Cytotoxicity against HUVEC cells assessed as reduction in cell viability after 72 hrs by CellTiter-Glo assay; type: toxicity, cell-based; settings: human; procedure, shortened: as §3
[10] = molecular target: 3-phosphoinositide-dependent protein kinase 1 (PDPK1) (Homo sapiens) (UniProt O15530); assay: Inhibition of N-terminal His6-tagged recombinant human PDK1 (52 to end residues) expressed in baculovirus infected Sf21 cells at 0.3 uM by filter binding assay relative to control
[11] = molecular target: Serine/threonine-protein kinase TAO2 (Homo sapiens) (UniProt Q9UL54); assay: Inhibition of N-terminal 6His-tagged recombinant human TAO2 expressed in Sf21 cells at 0.3 uM by filter binding assay relative to control
Procedure, shortened: (§4)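 Outsourced single-concentration screen in a commercial panel of 233 protein kinases, run as radiometric filter-binding activity assays. Test agent was tested at 0.3 or 3 µmol/L, as given in each line, from a 10 mmol/L DMSO stock. Activity is expressed as percent inhibition relative to control.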

[12] = molecular target: Death-associated protein kinase 2 (Homo sapiens) (UniProt Q9UIK4); assay: Inhibition of N-terminal GST-tagged recombinant human full length DAPK2 expressed in baculovirus infected Sf21 cells at 3 uM by filter binding assay relative to control; procedure, shortened: as §4
[13] = molecular target: Phosphatidylinositol 4,5-bisphosphate 3-kinase catalytic subunit gamma isoform (Homo sapiens, UniProt P48736); assay: Inhibition of PI3Kgamma (unknown origin)
[14] = Inhibition of N-terminal His6-tagged recombinant full-length human CDK5/N-terminal GST-tagged recombinant full-length human p35 expressed in baculovirus infected Sf21 cells at 3 uM by filter binding assay relative to control; settings: condition cancer; procedure, shortened: as §4
[15] = molecular target: Mitogen-activated protein kinase kinase kinase 5 (Homo sapiens, UniProt Q99683); assay: Inhibition of ASK1 (unknown origin)
[16] = molecular target: Rho-associated protein kinase 1 (Homo sapiens, UniProt Q13464); assay: Inhibition of ROCK1 (unknown origin)
NCI-H929 = assay: Antiproliferative activity against human NCI-H929 cells assessed as reduction in cell viability after 72 hrs by CellTiter-Glo assay; type: functional, cell-based; settings: NCI-H929, 72 h; procedure, shortened: as §3
COLO 205 [17] = assay: Induction of cell cycle arrest in human COLO 205 cells assessed as cells accumulation at S phase at 1 umol/L incubated for 48 hrs by propidium iodide staining based flow cytometric analysis (reference value: 9%); type: functional; settings: dose 1 µmol/L, at 1 µM; procedure, shortened: as §1
[18] = molecular target: Tyrosine-protein kinase Lyn (Homo sapiens) (UniProt P07948); assay: Inhibition of N-terminal His6-tagged recombinant full-length human Lyn expressed in Sf21 cells at 3 uM by filter binding assay relative to control; procedure, shortened: as §4
[19] = Inhibition of recombinant mouse N-terminal 6His-tagged full length P110alpha/full length mouse […] expressed in baculovirus infected Sf21 cells at 3 uM by filter binding assay relative to control; settings: condition cancer
JJN-3 = assay: Antiproliferative activity against human JJN-3 cells assessed as reduction in cell viability after 72 hrs by CellTiter-Glo assay; type: functional, cell-based; settings: JJN-3, 72 h; procedure, shortened: as §3
[20] = molecular target: Phosphatidylinositol 4,5-bisphosphate 3-kinase catalytic subunit beta isoform (Homo sapiens, UniProt P42338); assay: Inhibition of PI3Kbeta (unknown origin)
[21] = Inhibition of recombinant mouse N-terminal 6His-tagged full length P110alpha/full length mouse […] expressed in baculovirus infected Sf21 cells at 0.3 uM by filter binding assay relative to control; settings: condition cancer
[22] = molecular target: Serine/threonine-protein kinase BRSK1 (Homo sapiens) (UniProt Q8TDC3); assay: Inhibition of N-terminal 6His-tagged recombinant human BrSK1 (2 to end residues) expressed in baculovirus infected Sf21 cells at 0.3 uM by filter binding assay relative to control; procedure, shortened: as §2
[23] = molecular target: Ribosomal protein S6 kinase alpha-1 (Homo sapiens, UniProt Q15418); assay: Inhibition of RSK1 (unknown origin)
HN5 = assay: Antiproliferative activity against human HN5 cells assessed as reduction in cell viability after 72 hrs by CellTiter-Glo assay; type: functional, cell-based; settings: HN5, 72 h; procedure, shortened: as §3
[24] = molecular target: BDNF/NT-3 growth factors receptor (Homo sapiens) (UniProt Q16620); assay: Inhibition of N-terminal His6 tagged recombinant human TrkB (455 to end residues) expressed in baculovirus infected Sf21 cells at 0.3 uM by filter binding assay relative to control; procedure, shortened: as §4
[25] = molecular target: Receptor tyrosine-protein kinase erbB-4 (Homo sapiens, UniProt Q15303); assay: Inhibition of ErbB4 (unknown origin)
[26] = molecular target: Tyrosine-protein kinase JAK3 (Homo sapiens, UniProt P52333); assay: Inhibition of JAK3 (unknown origin)
[27] = molecular target: Serine/threonine-protein kinase PAK 4 (Homo sapiens) (UniProt O96013); assay: Inhibition of N-terminal His6/C-terminal GST-tagged recombinant human PAK4 (295 to end residues) expressed in baculovirus infected Sf21 cells at 3 uM by filter binding assay relative to control

Sequence of Serine/threonine-protein kinase TAO2 (Homo sapiens) (Q9UL54 whole entry): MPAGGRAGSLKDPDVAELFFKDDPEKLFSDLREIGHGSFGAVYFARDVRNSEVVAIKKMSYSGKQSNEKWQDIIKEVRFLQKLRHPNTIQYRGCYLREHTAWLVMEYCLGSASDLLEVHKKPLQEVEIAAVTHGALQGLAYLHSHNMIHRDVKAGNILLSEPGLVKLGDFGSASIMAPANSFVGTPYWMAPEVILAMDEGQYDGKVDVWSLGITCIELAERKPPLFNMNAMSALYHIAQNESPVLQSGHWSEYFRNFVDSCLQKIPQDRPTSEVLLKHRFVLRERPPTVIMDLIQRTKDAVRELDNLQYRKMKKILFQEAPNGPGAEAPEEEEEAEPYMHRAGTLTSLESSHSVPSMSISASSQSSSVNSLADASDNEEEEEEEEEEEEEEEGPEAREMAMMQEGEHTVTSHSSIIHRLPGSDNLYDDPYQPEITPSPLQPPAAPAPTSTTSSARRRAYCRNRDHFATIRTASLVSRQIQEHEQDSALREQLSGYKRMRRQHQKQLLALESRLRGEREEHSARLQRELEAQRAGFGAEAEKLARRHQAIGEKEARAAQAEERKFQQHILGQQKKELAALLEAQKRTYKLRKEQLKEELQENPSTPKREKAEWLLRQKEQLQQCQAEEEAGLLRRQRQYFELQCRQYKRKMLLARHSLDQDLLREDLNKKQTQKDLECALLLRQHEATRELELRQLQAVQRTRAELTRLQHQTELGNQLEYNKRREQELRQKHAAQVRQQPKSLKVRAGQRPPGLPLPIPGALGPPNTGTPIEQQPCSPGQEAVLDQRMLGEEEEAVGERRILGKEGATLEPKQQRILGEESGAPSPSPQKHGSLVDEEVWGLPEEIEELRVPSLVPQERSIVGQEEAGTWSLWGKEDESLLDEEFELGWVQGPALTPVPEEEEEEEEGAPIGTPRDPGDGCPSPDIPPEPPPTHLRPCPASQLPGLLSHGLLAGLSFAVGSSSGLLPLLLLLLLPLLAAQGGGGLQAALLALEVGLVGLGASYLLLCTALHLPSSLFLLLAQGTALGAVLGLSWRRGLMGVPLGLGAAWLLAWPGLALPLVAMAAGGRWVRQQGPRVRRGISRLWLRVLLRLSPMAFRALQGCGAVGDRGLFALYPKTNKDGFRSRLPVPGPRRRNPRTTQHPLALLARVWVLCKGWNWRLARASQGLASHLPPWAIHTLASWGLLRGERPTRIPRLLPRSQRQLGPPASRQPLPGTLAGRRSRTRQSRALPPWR
Sequence of Serine/threonine-protein kinase BRSK1 (Homo sapiens) (Q8TDC3 whole entry): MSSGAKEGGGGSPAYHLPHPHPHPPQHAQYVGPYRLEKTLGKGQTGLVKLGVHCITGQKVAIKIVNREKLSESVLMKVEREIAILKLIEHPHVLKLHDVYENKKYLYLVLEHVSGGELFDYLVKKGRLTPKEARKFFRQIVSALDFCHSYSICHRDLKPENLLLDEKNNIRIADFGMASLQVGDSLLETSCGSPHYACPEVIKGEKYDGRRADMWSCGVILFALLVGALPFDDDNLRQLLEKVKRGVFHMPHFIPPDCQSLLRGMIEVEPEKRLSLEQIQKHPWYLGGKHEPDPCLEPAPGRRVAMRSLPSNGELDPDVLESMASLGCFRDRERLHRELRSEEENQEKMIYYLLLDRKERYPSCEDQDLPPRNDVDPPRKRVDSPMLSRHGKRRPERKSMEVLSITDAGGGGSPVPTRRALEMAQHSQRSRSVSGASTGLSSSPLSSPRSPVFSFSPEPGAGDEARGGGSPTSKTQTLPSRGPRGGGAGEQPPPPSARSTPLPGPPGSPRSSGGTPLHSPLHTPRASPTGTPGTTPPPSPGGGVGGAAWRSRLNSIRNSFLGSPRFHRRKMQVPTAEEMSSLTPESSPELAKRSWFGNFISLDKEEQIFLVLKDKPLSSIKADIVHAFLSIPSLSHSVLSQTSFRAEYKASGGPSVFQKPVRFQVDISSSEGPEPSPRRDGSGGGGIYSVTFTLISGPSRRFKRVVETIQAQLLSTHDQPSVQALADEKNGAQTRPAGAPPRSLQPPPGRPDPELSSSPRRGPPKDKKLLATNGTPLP
Sequence of Glycogen synthase kinase-3 beta (P49841 whole entry): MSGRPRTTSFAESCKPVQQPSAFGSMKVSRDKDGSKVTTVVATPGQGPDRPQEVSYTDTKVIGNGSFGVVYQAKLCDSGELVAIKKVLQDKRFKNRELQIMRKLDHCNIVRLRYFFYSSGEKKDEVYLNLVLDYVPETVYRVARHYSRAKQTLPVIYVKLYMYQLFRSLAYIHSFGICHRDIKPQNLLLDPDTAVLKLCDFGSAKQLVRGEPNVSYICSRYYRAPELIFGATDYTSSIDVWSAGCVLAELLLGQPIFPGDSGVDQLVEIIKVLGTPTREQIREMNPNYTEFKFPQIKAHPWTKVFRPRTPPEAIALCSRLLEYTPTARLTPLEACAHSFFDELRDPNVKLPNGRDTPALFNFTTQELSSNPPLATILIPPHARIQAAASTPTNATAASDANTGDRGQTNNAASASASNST
Sequence of 3-phosphoinositide-dependent protein kinase 1 (O15530 whole entry): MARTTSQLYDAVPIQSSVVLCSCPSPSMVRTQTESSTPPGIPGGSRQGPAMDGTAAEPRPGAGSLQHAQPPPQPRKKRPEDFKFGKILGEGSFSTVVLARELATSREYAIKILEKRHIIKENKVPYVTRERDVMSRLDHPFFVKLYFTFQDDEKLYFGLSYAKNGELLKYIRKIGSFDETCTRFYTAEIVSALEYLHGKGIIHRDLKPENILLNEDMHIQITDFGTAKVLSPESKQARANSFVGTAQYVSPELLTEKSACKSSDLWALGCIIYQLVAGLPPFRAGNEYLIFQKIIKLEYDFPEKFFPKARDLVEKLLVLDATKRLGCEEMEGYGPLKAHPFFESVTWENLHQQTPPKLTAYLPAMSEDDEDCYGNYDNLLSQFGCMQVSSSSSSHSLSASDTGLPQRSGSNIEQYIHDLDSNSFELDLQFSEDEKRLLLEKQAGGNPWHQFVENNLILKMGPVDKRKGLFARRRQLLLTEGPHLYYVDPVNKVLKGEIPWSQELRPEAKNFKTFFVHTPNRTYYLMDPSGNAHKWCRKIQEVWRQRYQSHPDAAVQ
Sequence of 3-phosphoinositide-dependent protein kinase 1 (PDPK1) (Homo sapiens) (O15530 whole entry, looked up): as the sequence (O15530 whole entry) above
Sequence of Phosphatidylinositol 4,5-bisphosphate 3-kinase catalytic subunit beta isoform (P42338 whole entry, canonical isoform): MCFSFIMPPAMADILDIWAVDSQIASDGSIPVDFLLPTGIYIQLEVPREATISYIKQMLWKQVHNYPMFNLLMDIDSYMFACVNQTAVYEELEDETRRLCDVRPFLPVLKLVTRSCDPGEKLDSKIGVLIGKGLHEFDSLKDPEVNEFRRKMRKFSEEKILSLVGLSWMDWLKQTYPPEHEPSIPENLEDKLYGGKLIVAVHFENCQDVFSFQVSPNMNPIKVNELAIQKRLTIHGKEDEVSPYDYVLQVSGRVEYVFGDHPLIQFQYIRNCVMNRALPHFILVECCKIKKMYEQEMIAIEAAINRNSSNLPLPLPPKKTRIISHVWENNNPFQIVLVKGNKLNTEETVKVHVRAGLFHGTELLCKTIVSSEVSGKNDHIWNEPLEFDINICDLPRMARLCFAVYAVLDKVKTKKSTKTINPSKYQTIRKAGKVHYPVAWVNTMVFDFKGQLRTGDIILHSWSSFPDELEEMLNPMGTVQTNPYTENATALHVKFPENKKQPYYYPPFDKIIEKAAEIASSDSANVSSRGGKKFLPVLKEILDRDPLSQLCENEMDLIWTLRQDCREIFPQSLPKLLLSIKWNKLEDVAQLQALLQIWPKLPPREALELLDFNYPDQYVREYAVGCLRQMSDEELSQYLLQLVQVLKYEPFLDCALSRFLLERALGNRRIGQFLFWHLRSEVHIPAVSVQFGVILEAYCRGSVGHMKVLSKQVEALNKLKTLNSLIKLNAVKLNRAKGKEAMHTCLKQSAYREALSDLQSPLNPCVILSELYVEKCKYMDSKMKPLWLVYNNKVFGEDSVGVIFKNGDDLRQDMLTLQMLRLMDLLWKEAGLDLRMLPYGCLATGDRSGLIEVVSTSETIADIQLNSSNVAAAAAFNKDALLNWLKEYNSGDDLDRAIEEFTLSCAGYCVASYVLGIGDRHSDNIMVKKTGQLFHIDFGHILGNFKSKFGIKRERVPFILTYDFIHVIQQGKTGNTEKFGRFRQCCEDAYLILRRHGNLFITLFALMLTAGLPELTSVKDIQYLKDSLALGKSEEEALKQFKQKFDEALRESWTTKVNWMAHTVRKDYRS
Sequence of Ribosomal protein S6 kinase alpha-1 (Q15418 whole entry): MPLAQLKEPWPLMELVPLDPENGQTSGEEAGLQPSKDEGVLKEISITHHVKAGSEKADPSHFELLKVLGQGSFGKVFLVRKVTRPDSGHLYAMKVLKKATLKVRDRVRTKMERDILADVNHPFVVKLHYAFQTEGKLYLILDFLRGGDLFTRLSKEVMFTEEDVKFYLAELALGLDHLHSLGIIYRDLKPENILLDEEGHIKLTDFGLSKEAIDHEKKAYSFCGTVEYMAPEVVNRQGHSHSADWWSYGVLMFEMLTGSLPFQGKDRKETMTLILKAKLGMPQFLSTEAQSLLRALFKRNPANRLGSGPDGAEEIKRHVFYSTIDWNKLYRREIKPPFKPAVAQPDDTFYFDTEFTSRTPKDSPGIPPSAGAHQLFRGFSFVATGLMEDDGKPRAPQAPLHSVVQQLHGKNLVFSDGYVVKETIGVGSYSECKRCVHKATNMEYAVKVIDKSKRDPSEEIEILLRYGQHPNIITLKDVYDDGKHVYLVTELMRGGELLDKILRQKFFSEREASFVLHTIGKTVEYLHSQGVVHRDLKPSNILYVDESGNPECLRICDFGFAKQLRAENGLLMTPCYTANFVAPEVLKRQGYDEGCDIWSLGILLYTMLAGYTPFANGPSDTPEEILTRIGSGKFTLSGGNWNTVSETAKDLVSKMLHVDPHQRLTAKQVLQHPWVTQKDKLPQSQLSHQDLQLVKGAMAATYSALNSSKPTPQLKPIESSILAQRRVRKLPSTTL

For `CCc1cc(Nc2nccc(-c3c(-c4ccc(OC)c(C(=O)Nc5c(F)cccc5F)c4)nc4ccccn34)n2)c(OC)cc1N1CCC(N2CCN(S(C)(=O)=O)CC2)CC1`, the IC50 [1] was > 25 µM, the inhibition [2] was “inactive” and the Activity (COLO 205 [3]) was “Active”. For the same compound, the IC50 [4] was > 10 µM, the IC50 [5] was > 10 µM and the IC50 [6] was > 10 µM. For the same compound, the inhibition [7] was 11%, the IC50 (HT-29) was 104 nM and the IC50 [8] was > 10 µM. The IC50 at 72 h [9] was > 20 µM, the inhibition [10] was 1% and the inhibition [11] was 1%. For the same compound, the inhibition [12] was 4%, the IC50 [13] was > 10 µM and the inhibition at 3 µM [14] was -24%. For the same compound, the IC50 [15] was > 25 µM, the IC50 [16] was > 10 µM and the IC50 (NCI-H929) was 81 nM. The Activity (COLO 205 [17]) was 6%, the inhibition [18] was 37% and the inhibition at 3 µM [19] was 0%. The IC50 (JJN-3) was > 30 µM, the IC50 [20] was > 10 µM and the inhibition at 0.3 µM [21] was 0%. For the same compound, the inhibition [22] was 0%, the IC50 [23] was 6.3 µM and the IC50 (HN5) was > 20 µM. The inhibition [24] was 4%, the IC50 [25] was > 25 µM and the IC50 [26] was 13 µM. The inhibition [27] was 0%.
